According to ChEMBL document CHEMBL1136869, “2-Cyclohexylcarbonylbenzimidazoles as potent, orally available and brain-penetrable opioid receptor-like 1 (ORL1) antagonists” (Bioorg Med Chem Lett, 2009):
Values belong to the compound of their own block, whether it stands above or below them. The source made the active and inactive calls. No cut-off for these calls is given here.

What was measured:
[1] = Metabolic stability in human liver microsomes assessed as parent compound remaining at 1 uM after 30 mins; type: ADME, Microsome; details: read-out: Stability
[2] = target: T1, Nociceptin receptor (Homo sapiens, UniProt P41146); assay: Displacement of [125I]Tyr14-NC/OFQ from ORL1 receptor
T1 sequence (P41146 whole entry): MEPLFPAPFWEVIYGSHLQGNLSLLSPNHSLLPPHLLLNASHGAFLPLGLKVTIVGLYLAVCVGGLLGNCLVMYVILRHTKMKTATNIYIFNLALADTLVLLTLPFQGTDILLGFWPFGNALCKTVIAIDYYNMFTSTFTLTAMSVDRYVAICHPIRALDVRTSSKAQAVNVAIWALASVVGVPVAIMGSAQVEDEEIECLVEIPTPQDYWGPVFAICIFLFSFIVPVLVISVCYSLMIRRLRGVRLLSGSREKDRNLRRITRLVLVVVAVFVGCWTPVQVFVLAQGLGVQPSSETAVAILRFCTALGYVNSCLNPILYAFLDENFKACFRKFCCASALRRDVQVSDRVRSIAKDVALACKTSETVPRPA

[3] = target: Voltage-gated inwardly rectifying potassium channel KCNH2 (Homo sapiens, UniProt Q12809); assay: Displacement of [35S]MK499 from human ERG expressed in HEK293 cells
Voltage-gated inwardly rectifying potassium channel KCNH2, sequence (Q12809 whole entry): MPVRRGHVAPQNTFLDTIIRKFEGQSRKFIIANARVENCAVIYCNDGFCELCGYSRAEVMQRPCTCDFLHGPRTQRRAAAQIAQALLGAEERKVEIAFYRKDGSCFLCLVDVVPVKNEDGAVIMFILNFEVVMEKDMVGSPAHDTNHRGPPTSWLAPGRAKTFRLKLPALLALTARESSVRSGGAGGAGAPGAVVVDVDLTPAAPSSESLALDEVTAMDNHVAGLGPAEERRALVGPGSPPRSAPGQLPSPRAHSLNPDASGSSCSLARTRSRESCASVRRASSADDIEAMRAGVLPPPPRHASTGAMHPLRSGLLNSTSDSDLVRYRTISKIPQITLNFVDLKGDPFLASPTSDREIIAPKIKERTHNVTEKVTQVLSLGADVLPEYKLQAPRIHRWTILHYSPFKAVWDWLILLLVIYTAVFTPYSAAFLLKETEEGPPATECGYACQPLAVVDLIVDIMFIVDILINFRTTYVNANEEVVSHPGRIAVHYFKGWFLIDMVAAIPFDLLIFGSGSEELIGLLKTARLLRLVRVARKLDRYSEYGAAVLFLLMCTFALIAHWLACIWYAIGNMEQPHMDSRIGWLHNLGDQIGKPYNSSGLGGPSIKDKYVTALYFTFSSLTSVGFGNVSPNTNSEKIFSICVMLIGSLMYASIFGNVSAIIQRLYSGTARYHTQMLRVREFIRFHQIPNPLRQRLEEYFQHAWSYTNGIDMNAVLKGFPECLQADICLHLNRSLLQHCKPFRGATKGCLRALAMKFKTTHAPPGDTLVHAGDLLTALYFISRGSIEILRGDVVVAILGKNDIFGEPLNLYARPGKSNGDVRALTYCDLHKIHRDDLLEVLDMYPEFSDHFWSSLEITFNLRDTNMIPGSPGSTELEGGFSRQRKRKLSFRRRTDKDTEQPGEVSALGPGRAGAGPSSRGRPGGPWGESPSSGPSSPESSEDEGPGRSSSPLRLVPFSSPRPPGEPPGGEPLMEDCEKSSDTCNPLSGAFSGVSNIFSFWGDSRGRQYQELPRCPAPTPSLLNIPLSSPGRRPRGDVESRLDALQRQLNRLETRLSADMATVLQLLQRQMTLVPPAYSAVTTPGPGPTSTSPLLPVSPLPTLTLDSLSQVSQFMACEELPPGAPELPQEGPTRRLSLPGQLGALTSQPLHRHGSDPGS

[4] = target: T1, Nociceptin receptor; assay: Antagonist activity against ORL1 receptor by [S35]GTPgammaS binding; type: functional
[5] = Distribution coefficient, log D at pH 7.4 by shake flask method; type: physicochemical; details: octanol/water
[6] = Drug level in mouse plasma at 30 mg/kg, po after 1 hr; type: ADME, organism-based; design: dose 30 mg/kg, route oral
[7] = Ratio of drug level in mouse brain to plasma at 30 mg/kg, po after 1 hr; type: ADME, organism-based; design: dose 30 mg/kg, route oral
[8] = tested on: Brain; assay: Drug level in mouse brain at 30 mg/kg, po after 1 hr; type: ADME, organism-based; design: dose 30 mg/kg, route oral; details: in vivo
[9] = Half life in dog at 3 mg/kg, po and 1 mg/kg, iv; type: ADME, organism-based, Canis lupus familiaris; details: in vivo
[10] = target: Histamine H3 receptor (Homo sapiens) (UniProt Q9Y5N1); assay: Inhibition of histamine H3 receptor at 10 uM
Histamine H3 receptor (Homo sapiens), sequence (Q9Y5N1 whole entry): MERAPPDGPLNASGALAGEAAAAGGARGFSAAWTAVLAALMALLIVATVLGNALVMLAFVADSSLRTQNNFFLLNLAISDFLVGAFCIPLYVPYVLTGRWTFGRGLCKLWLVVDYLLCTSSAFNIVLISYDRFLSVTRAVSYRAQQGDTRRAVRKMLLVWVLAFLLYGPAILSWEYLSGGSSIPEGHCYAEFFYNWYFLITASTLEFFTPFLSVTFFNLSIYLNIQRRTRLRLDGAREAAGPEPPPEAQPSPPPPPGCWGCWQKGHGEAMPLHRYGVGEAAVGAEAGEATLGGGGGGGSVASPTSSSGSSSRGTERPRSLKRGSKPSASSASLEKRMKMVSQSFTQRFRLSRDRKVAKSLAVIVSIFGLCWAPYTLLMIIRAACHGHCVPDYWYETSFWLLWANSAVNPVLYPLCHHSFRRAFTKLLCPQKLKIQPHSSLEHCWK

[11] = Half life in monkey at 3 mg/kg, po and 1 mg/kg, iv; type: ADME, organism-based, Macaca mulatta; details: rhesus monkey, in vivo
[12] = target: T2, Alpha-1D adrenergic receptor (Homo sapiens) (UniProt P25100); assay: Inhibition of adrenergic Alpha-1D receptor at 10 uM
T2 sequence (whole entry): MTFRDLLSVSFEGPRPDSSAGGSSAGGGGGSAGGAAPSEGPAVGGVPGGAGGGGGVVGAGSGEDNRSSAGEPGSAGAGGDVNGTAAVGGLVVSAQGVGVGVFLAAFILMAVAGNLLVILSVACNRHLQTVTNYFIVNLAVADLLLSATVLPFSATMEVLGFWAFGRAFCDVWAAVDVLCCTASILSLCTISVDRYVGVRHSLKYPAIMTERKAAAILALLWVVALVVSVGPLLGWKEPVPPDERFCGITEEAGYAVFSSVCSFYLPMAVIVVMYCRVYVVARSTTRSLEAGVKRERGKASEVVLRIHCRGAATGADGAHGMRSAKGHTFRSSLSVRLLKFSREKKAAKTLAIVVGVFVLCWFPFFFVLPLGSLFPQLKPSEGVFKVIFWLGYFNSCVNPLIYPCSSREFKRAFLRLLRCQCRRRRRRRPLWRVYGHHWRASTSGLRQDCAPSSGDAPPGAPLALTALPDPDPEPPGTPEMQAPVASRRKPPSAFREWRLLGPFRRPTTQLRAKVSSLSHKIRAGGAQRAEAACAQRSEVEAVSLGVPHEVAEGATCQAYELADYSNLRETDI

[13] = Plasma concentration in mouse at 3 mg/kg, sc after 30 mins; type: ADME, organism-based; design: dose 3 mg/kg, route subcutaneous
[14] = Half life in rat at 3 mg/kg, po and 1 mg/kg, iv; type: ADME, organism-based; details: in vivo
[15] = tested on: Brain; assay: Drug level in mouse brain at 3 mg/kg, sc after 30 mins; type: ADME, organism-based; design: dose 3 mg/kg, route subcutaneous; details: in vivo, 0.5 h
[16] = Oral bioavailability in dog at 3 mg/kg; type: ADME, organism-based, Canis lupus familiaris; details: in vivo
[17] = Oral bioavailability in monkey at 3 mg/kg; type: ADME, organism-based, Macaca mulatta; details: rhesus monkey, in vivo
[18] = Inhibition of adrenergic alpha1 receptor at 10 uM
[19] = Clearance in dog at 3 mg/kg, po and 1 mg/kg, iv; type: ADME, organism-based, Canis lupus familiaris; details: in vivo
[20] = target: Kappa-type opioid receptor (Homo sapiens, UniProt P41145); assay: Displacement of [3H]U69593 from human kappa opioid receptor expressed in CHO cells; type: cell-based
Kappa-type opioid receptor, sequence (P41145 whole entry): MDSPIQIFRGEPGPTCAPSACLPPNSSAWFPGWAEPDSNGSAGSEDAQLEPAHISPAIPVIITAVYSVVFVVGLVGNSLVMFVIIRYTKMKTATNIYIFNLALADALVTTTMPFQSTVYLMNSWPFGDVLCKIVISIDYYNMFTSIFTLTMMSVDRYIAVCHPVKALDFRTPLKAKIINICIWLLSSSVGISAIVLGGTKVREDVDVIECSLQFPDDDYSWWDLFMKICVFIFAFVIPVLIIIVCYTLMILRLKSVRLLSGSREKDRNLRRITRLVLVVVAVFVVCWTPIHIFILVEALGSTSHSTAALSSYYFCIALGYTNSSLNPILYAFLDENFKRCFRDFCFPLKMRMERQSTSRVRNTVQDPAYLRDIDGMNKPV
In short: (§1)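 Radioligand displacement in CHO cells stably expressing cloned human opioid receptors: [3H]diprenorphin for mu and [3H]U69593 for kappa. IC50 values were reported.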

[21] = Oral bioavailability in rat at 3 mg/kg; type: ADME, organism-based; details: in vivo
[22] = tested on: Canis familiaris; assay: Toxic effect in anesthetized dog assessed as incidence of cardiovascular events at 10 mg/kg, iv; type: toxicity, organism-based, Canis lupus familiaris; design: dose 10 mg/kg, route intravenous; details: in vivo
[23] = Cmax in dog at 10 mg/kg, iv; type: ADME, organism-based, Canis lupus familiaris; design: dose 10 mg/kg, route intravenous; details: in vivo
[24] = Ratio of drug level in brain to plasma of mouse at 3 mg/kg, sc after 30 mins; type: ADME, organism-based; design: dose 3 mg/kg, route subcutaneous
In short: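 Mice dosed subcutaneously at 3 mg/kg; brain and plasma sampled 30 min after dosing. Brain level measured as nmol/g tissue alongside plasma concentration; value is the brain-to-plasma (b/p) ratio of these two levels.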

[25] = target: Delta-type opioid receptor (Homo sapiens, UniProt P41143); assay: Displacement of [3H]naltrindole from human delta opioid receptor expressed in CHO cells
Delta-type opioid receptor, sequence (P41143 whole entry): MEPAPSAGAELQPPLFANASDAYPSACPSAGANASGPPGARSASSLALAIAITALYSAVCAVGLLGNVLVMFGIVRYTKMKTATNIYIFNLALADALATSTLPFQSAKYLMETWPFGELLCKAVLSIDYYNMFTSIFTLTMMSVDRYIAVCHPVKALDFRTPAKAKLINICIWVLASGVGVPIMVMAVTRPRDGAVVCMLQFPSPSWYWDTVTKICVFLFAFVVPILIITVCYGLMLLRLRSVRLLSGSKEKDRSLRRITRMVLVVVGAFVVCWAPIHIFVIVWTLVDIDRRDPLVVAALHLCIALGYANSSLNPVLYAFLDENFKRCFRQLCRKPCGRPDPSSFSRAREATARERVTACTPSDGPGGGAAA

[26] = target: Mu-type opioid receptor (Homo sapiens, UniProt P35372); assay: Displacement of [3H]diprenorphin from human mu opioid receptor expressed in CHO cells; type: cell-based; in short: as §1
Mu-type opioid receptor, sequence (P35372 whole entry): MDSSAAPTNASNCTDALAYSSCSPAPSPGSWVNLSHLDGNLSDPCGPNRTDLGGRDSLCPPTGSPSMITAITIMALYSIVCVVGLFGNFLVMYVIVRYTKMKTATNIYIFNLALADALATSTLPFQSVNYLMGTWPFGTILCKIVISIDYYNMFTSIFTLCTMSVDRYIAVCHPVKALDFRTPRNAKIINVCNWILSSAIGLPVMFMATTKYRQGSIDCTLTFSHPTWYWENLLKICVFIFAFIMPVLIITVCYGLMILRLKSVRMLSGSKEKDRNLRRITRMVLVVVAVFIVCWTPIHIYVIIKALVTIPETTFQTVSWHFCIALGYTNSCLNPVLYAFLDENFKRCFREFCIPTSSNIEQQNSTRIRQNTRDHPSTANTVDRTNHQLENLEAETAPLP

[27] = Clearance in rat at 3 mg/kg, po and 1 mg/kg, iv; type: ADME, organism-based; details: in vivo
[28] = tested on: Rattus norvegicus; assay: Antihyperalgesic activity in rat assessed as inhibition of carrageenan-induced hyperalgesia at 30 mg/kg, sc after 1 hr; type: functional, organism-based; design: dose 30 mg/kg
In short: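 Rats received carrageenin (0.15 ml, 3%) by intraplantar injection 3 h before testing. Compound was given sc, and testing followed 1 h later. Responses to a noxious mechanical stimulus were scored, with significance set at P < 0.05.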

[29] = target: Cannabinoid receptor 2 (Homo sapiens) (UniProt P34972); assay: Inhibition of CB2 receptor at 10 uM
Cannabinoid receptor 2 (Homo sapiens), sequence (P34972 whole entry): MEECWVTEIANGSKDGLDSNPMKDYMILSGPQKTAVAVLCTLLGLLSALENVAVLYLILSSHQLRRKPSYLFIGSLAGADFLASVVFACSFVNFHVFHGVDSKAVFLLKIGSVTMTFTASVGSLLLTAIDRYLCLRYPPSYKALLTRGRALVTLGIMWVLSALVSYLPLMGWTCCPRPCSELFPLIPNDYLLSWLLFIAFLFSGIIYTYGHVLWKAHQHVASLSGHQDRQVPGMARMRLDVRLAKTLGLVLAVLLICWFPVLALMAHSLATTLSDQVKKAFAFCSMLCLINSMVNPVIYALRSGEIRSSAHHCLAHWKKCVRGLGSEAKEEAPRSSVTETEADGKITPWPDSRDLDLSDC

[30] = target: T3, High affinity choline transporter 1 (Homo sapiens) (UniProt Q9GZV3); assay: Inhibition of choline transporter at 10 uM
T3 sequence (whole entry): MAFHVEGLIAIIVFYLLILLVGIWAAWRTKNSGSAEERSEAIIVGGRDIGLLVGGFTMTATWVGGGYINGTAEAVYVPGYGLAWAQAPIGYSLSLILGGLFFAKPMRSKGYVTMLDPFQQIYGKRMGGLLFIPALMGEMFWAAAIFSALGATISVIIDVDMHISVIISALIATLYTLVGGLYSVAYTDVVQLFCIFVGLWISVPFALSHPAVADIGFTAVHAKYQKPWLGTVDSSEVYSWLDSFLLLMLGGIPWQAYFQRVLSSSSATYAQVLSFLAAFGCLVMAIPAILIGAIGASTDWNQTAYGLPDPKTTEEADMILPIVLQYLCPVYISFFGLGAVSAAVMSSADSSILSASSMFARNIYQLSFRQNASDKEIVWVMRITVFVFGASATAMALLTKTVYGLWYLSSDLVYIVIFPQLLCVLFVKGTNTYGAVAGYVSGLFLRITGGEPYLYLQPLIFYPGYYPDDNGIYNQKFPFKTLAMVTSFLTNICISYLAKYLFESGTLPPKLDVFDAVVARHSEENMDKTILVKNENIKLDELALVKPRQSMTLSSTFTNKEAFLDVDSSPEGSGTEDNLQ

[31] = Clearance in monkey at 3 mg/kg, po and 1 mg/kg, iv; type: ADME, organism-based, Macaca mulatta; details: rhesus monkey, in vivo

remaining at 0.5 h, 1 µM [1]: 71%
IC50 [2]: 2 nM
IC50 [4]: 5.3 nM
logD [5]: 3.1
SMILES: CCN1CCN(c2cc3[nH]c(C(=O)[C@]4(C)CC[C@@H](NC(=O)OC)CC4)nc3cc2C)CC1
IC50 [3]: 3000 nM

concentration at 1 h [6]: 4.56 µM
Kp at 1 h [7]: 0.09
Drug uptake [8]: 0.38 nmol/g
SMILES: CCN1CCN(c2cc3[nH]c(S[C@]4(C)CC[C@@H](N(C)C(C)=O)CC4)nc3cc2Cl)CC1

IC50 [2]: 27 nM
SMILES: CCN1CCN(c2cc3[nH]c(C(=O)[C@]4(C)CC[C@](C)(O)CC4)nc3cc2Cl)CC1
IC50 [3]: 3100 nM

half-life [9]: 3.5 h
remaining at 0.5 h, 1 µM [1]: 82%
inhibition [10]: 50%
half-life [11]: 4 h
inhibition [12]: 74%
concentration at 0.5 h [13]: 1.08 µM
half-life [14]: 0.62 h
Drug uptake [15]: 2.21 nmol/g
bioavailability [16]: 38%
bioavailability [17]: 8%
inhibition [18]: 72%
clearance [19]: 34 mL/min/kg
IC50 [20]: 1400 nM
bioavailability [21]: 15%
Cmax [23]: 10.7 µM
Kp at 0.5 h [24]: 2.02
IC50 [25]: > 10000 nM
IC50 [26]: > 10000 nM
IC50 [4]: 1.3 nM
clearance [27]: 77 mL/min/kg
inhibition [29]: 73%
inhibition [30]: 62%
clearance [31]: 22 mL/min/kg
logD [5]: 3.1
SMILES: CCN1CCN(c2cc3[nH]c(C(=O)[C@]4(C)CC[C@@](C)(O)CC4)nc3cc2Cl)CC1
IC50 [3]: 20000 nM
Activity [22]: Non-toxic
Activity [28]: Active

Second part, the compound before the results:

SMILES: CCN1CCN(c2cc3[nH]c(S[C@]4(C)CC[C@@H](NC(=O)OC)CC4)nc3cc2Cl)CC1
concentration at 1 h [6]: 22.2 µM
Kp at 1 h [7]: 0.05
Drug uptake [8]: 1.11 nmol/g

SMILES: CCN1CCN(c2cc3[nH]c(C(=O)C4(C)CCC(=O)CC4)nc3cc2Cl)CC1
IC50 [2]: 9.9 nM
IC50 [3]: 8500 nM
IC50 [4]: 38 nM
logD [5]: 3

SMILES: CCN1CCN(c2cc3[nH]c(C(=O)[C@]4(C)CC[C@@H](NC(=O)OC)CC4)nc3cc2Cl)CC1
remaining at 0.5 h, 1 µM [1]: 74%
IC50 [2]: 5.7 nM
IC50 [3]: 4900 nM
IC50 [4]: 7.5 nM
logD [5]: 3.7

SMILES: CCN1CCN(c2cc3[nH]c(C(=O)[C@]4(CC)CC[C@@](C)(O)CC4)nc3cc2Cl)CC1
remaining at 0.5 h, 1 µM [1]: 57%
IC50 [2]: 0.8 nM
IC50 [4]: 2.4 nM
logD [5]: 3.6
